ChEMBL document CHEMBL1275590, “Novel arylimidamides for treatment of visceral leishmaniasis” (Antimicrob Agents Chemother, 2010)

Legend:
[1] = Cmax in Swiss Webster mouse at 131 mg/kg, po by HPLC-MS/MS analysis; type: ADME, organism-based; parameters: dose 131 mg/kg, route oral; details: in vivo
In short: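 Male Swiss Webster mice, n = 3 per time point. For i.v., the compound was dissolved in sterile water, diluted 1:1 with 2× saline, and given as a tail-vein bolus over ~10–20 s. For p.o., it was given by gavage in sterile water. Dose volume was 5 ml/kg. Terminal plasma was taken from 5 min to 72 h and measured by HPLC-MS/MS (calibration 2.5–10,000 nM). Parameters came from noncompartmental analysis.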

Mus musculus [2] = assay: Toxicity in BALB/c mouse at 25 mg/kg/day, po administered for five days; type: organism-based; parameters: route oral; details: in vivo
[3] = Half life in Swiss Webster mouse at 1 mg/kg, iv by HPLC-MS/MS analysis; type: ADME, organism-based; parameters: dose 1 mg/kg, route intravenous; details: in vivo
In short: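 Male Swiss Webster mice, n = 3 per time point. For i.v., the compound was dissolved in sterile water, diluted 1:1 with 2× saline, and given as a tail-vein bolus over ~10–20 s. For p.o., it was given by gavage in sterile water. Dose volume was 5 ml/kg. Parameters came from noncompartmental analysis.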

Mus musculus [4] = assay: Hepatotoxicity in BALB/c mouse assessed as alkaline phosphatase level in serum at 10 mg/kg/day, iv administered for five days (Rvb= 134 U/L); type: toxicity, organism-based; parameters: route intravenous; details: in vivo
[5] = Tmax in Swiss Webster mouse at 131 mg/kg, po by HPLC-MS/MS analysis; type: ADME, organism-based; parameters: dose 131 mg/kg, route oral; details: in vivo
In short: (§1)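 Male Swiss Webster mice (n = 3 per time point), single dose by oral gavage (sterile water solution) or tail-vein bolus i.v. (water diluted 1:1 with 2× saline, over ~10–20 s); dose volume 5 ml/kg. Terminal blood sampled from 5 min to 72 h postdose; plasma quantified by HPLC-MS/MS (positive-ion SRM). Noncompartmental analysis gave Cmax, Tmax, AUC0-∞, CL, Vss; bioavailability from p.o. versus i.v. exposure.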

Mus musculus [6] = assay: Toxicity in BALB/c mouse assessed as occurrence of tremor at 150 mg/kg/day, po administered for five days measured on day 4; type: organism-based; parameters: route oral; details: in vivo
In short: (§2)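 Female BALB/c mice (n = 5 per dose), dosed once daily for 5 consecutive days p.o. (20 ml/kg) or i.v. (10 ml/kg) with compound in sterile water, prepared fresh daily under yellow light. Vehicle controls n = 5 per route. Clinical observations, body weights, serum chemistry and hematology on day 6 before necropsy; histopathology of formalin-fixed tissues. Chemistry analysed by one-way ANOVA with Dunnett's posttest.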

Mus musculus [7] = assay: Toxicity in BALB/c mouse assessed as splenic lymphoid depletion at 150 mg/kg/day, po; type: organism-based; parameters: route oral; details: in vivo
In short: (§3)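 Five-day repeat-dose study in female BALB/c mice (n = 5 per dose level): oral dosing once daily for five consecutive days in sterile water prepared fresh daily under yellow light, 20 ml/kg. Vehicle controls received sterile water only. Clinical observations and body weights were recorded, with blood for hematology and serum chemistry taken on day 6 before necropsy. A veterinary pathologist examined formalin-fixed tissues.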

Mus musculus [8] = assay: Hepatotoxicity in BALB/c mouse assessed as ALT level in serum at 10 mg/kg/day, iv administered for five days (Rvb= 34 U/L); type: toxicity, organism-based; parameters: route intravenous; details: in vivo
Mus musculus [9] = assay: Toxicity in BALB/c mouse assessed as liver necrosis at 150 mg/kg/day, po; type: organism-based; parameters: route oral; details: in vivo; in short: as §2
Mus musculus [10] = assay: Toxicity in BALB/c mouse at 150 mg/kg/day, po administered for five days measured on day 5; type: organism-based; parameters: route oral; details: in vivo; in short: as §3
Mus musculus [11] = assay: Toxicity in BALB/c mouse assessed as decrease in body weight at 150 mg/kg/day, po administered for five days; type: organism-based; parameters: route oral; details: in vivo; in short: as §2
Mus musculus [12] = assay: Toxicity in BALB/c mouse assessed as tremor at 100 mg/kg/day, ip after second dose; type: organism-based; parameters: route intraperitoneal; details: in vivo
In short: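 Acute overt toxicity was checked in uninfected female BALB/c mice before the efficacy work. Compounds were given intraperitoneally once daily for 5 days, and mice were watched for clinical signs such as ruffled fur, hypoactivity, tremors, ataxia and startle, and for survival.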

[13] = Induction of mutagenicity in Salmonella serovar Typhimurium TA 98 assessed as number of revertant colonies at 5 ug by Ames assay in presence of Aroclor 1254-induced rat liver S9 metabolic activation system; type: toxicity, subcellular, Salmonella enterica subsp. enterica serovar Typhimurium
In short: (§4)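 Plate incorporation test, S. Typhimurium TA98 (and TA100), with or without Aroclor 1254-induced rat liver S9 (10% vol/vol). Compound dissolved in sterile water, serially diluted to 1–1,000 or 1–500 μg/plate. Positive controls: 2-nitrofluorene and sodium azide without S9, 2-aminoanthracene with S9; water and DMSO vehicle controls. Revertant colonies and background lawn scored; mutagen if mean revertants ≥2-fold solvent control. Single experiment.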

[14] = Oral bioavailability in Swiss Webster mouse at 70 mg/kg by HPLC-MS/MS analysis; type: ADME, organism-based; details: in vivo; in short: as §1
Mus musculus [15] = assay: Hepatotoxicity in BALB/c mouse assessed as ALT level in serum at 30 mg/kg/day, iv administered for five days (Rvb= 34 U/L); type: toxicity, organism-based; parameters: route intravenous; details: in vivo
Leishmania donovani [16] = assay: Antileishmanial activity against Leishmania donovani WR378 infected in golden Syrian hamster assessed as reduction in spleen parasitemia at 30 mg/kg/day, po administered for five days; type: functional; details: 120 h
In short: (§5)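 11-day golden hamster VL model adapted from an 8-day method, using L. donovani WR378 metacyclic promastigotes. Dosing was oral, once daily for 5 days. Animals were euthanized on day 11 post-infection. Liver, spleen and femoral bone marrow (flushed with Schneider's medium) were harvested.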

[17] = Induction of mutagenicity in Salmonella serovar Typhimurium TA 98 assessed as number of revertant colonies at 1 ug by Ames assay; type: toxicity, Salmonella enterica subsp. enterica serovar Typhimurium; details: in vivo
In short: (§6)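 Ames plate incorporation with S. Typhimurium TA98 and TA100, with or without Aroclor 1254-induced rat liver S9 (10% vol/vol). Compound was dissolved in sterile water and serially diluted to 1–500 μg/plate. Positive controls were 2-nitrofluorene and sodium azide without S9, and 2-aminoanthracene with S9; sterile water and DMSO served as vehicles. Revertant colonies and background lawn were scored. A mutagen was defined as a mean revertant count at least 2-fold over solvent control. Single experiment.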

Mus musculus [18] = assay: Toxicity in BALB/c mouse at 100 mg/kg/day, po administered for five days; type: organism-based; parameters: route oral; details: in vivo; in short: as §3
Leishmania donovani [19] = assay: Antileishmanial activity against Leishmania donovani WR378 infected in golden Syrian hamster assessed as reduction in bone marrow parasitemia at 50 mg/kg/day, po administered for five days; type: functional; details: 120 h; in short: as §5
Leishmania donovani [20] = assay: Antileishmanial activity against Leishmania donovani WR378 infected in golden Syrian hamster assessed as reduction in liver parasitemia at 50 mg/kg/day, po administered for five days; type: functional; details: 120 h; in short: as §5
[21] = Induction of mutagenicity in Salmonella serovar Typhimurium TA 98 assessed as number of revertant colonies at 10 ug by Ames assay in presence of Aroclor 1254-induced rat liver S9 metabolic activation system; type: toxicity, subcellular, Salmonella enterica subsp. enterica serovar Typhimurium; in short: as §6
[22] = Induction of mutagenicity in Salmonella serovar Typhimurium TA 100 assessed as number of revertant colonies at 1 ug by Ames assay; type: toxicity, Salmonella enterica subsp. enterica serovar Typhimurium; details: in vivo; in short: as §6
[23] = Induction of mutagenicity in Salmonella serovar Typhimurium TA 100 assessed as number of revertant colonies at 10 ug by Ames assay; type: toxicity, Salmonella enterica subsp. enterica serovar Typhimurium; details: in vivo; in short: as §6
[24] = Induction of mutagenicity in Salmonella serovar Typhimurium TA 98 assessed as number of revertant colonies at 100 ug by Ames assay in presence of Aroclor 1254-induced rat liver S9 metabolic activation system; type: toxicity, subcellular, Salmonella enterica subsp. enterica serovar Typhimurium; in short: as §6
[25] = Induction of mutagenicity in Salmonella serovar Typhimurium TA 98 assessed as number of revertant colonies at 500 ug by Ames assay in presence of Aroclor 1254-induced rat liver S9 metabolic activation system; type: toxicity, subcellular, Salmonella enterica subsp. enterica serovar Typhimurium; in short: as §4

**Q.** Which results are given for `CCOc1cc(NC(=N)c2ccccn2)ccc1-c1ccc(-c2ccc(NC(=N)c3ccccn3)cc2OCC)o1`?
**A.** Cmax [1]: 1680 nM; Activity (Mus musculus [2]): Non-toxic; half-life [3]: 17 h; Activity (Mus musculus [4]): 118 U/L; Tmax [5]: 2 h; Activity (Mus musculus [6]): Toxic; Activity (Mus musculus [7]): Toxic; Activity (Mus musculus [8]): 40 U/L; Activity (Mus musculus [9]): Toxic; Activity (Mus musculus [10]): Toxic; Activity (Mus musculus [11]): Toxic; Activity (Mus musculus [12]): Toxic

**Q.** With `CC(C)Oc1cc(NC(=N)c2ccccn2)ccc1-c1ccc(-c2ccc(NC(=N)c3ccccn3)cc2OC(C)C)o1` as the compound, how does the Activity [13] read?
**A.** 48

**Q.** And the bioavailability [14]?
**A.** 10.4%

**Q.** What about the Activity (Mus musculus [15]) of the same compound?
**A.** 35 U/L

**Q.** And the inhibition in vivo at 30 mg/kg/day (Leishmania donovani [16])?
**A.** 67%

**Q.** What about the Activity [17] of the same compound?
**A.** 38

**Q.** And the Activity (Mus musculus [18])?
**A.** Non-toxic

**Q.** What about the inhibition in vivo at 50 mg/kg/day (Leishmania donovani [19]) of the same compound?
**A.** 70%

**Q.** What about the inhibition in vivo at 50 mg/kg/day (Leishmania donovani [20]) of the same compound?
**A.** 76%

**Q.** What about the Activity [21] of the same compound?
**A.** 38

**Q.** What about the Activity [22] of the same compound?
**A.** 152

**Q.** And the Activity [23]?
**A.** 148

**Q.** And the Activity [24]?
**A.** 38

**Q.** And the Activity [25]?
**A.** 47
